Experimental data as given in PMC3525873 (British Journal of Pharmacology, 2012).

Key:
Format in all cases: cell-based
RBL-2H3 cells = experiment: Degranulation assay; conditions: ionomycin 0.4 μM
Procedure, shortened: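 RBL-2H3 cells grown to confluency, washed in RBL-2H3 buffer with 2 mM CaCl2, all incubations at 37°C. Test compound (3 or 10 μM) for 15 min, then ionomycin 0.4 μM final for 30 min. Stopped with 0.4 M glycine (pH 10.7), A405 read. Untreated and 2% triton-lysed cells served as basal/maximal references. n = 3 passages.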

[1] = biological target: STIM1/Orai1-mediated SOCE (Rattus norvegicus, UniProt Q5M848); experiment: Fura-2 Ca2+ re-addition, thapsigargin-depleted native RBL-2H3 cells
Chain of STIM1/Orai1-mediated SOCE (Q5M848 whole entry, the tested form may be a part): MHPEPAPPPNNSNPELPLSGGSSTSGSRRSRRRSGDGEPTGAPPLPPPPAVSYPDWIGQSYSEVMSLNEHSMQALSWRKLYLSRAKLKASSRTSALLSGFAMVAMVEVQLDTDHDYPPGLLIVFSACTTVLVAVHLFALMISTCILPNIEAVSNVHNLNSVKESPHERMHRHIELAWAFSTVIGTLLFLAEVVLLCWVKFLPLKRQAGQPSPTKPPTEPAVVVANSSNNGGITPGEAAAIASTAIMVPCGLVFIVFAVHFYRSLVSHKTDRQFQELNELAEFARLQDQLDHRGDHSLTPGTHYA
Procedure, shortened: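 Native RBL-2H3 cells were loaded with 2 μM Fura-2-AM for 45 min and perfused in Ca2+-free extracellular solution at room temperature. Stores depleted with 1 μM thapsigargin for 5 min. Test compound present ≥5 min before and throughout. Ca2+ entry evoked by 2 mM Ca2+ re-addition; 340/380 nm ratio read (510 nm emission). Inhibition expressed as % of control peak entry. IC50 by 4-parameter logistic fit; 3–5 experiments, 29–80 cells.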

[2] = biological target: CRAC currents in native RBL-2H3 cells (Rattus norvegicus, UniProt Q5M848); experiment: Patch-clamp of CRAC currents in native RBL-2H3 cells; conditions: for Effect on CRAC Ca2+ entry-mediating conductance: 3 μM pre-incubation
Chain of CRAC currents in native RBL-2H3 cells (Q5M848 whole entry): as the sequence (Q5M848 whole entry, the tested form may be a part) above
Procedure, shortened: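 Whole-cell recording of native RBL-2H3 cells at room temperature. Stores depleted passively by 20 mM EGTA in the Cs-methanesulphonate pipette solution (pH 7.2). Bath contained 20 mM CaCl2 (pH 7.4). Ramps from −90 to +90 mV over 1 s, holding +30 mV. Test compound at 3 μM, pre-incubated or applied acutely. Net current (minus basal) read at −85 mV 300 s after break-in; n ≥ 6 cells.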

NFAT = experiment: GFP-NFAT translocation in RBL-2H3 cells; conditions: 10 μM, thapsigargin 1 μM then 2 mM Ca2+ re-addition
Procedure, shortened: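 RBL-2H3 cells electroporated with GFP-NFAT (20 μg DNA, 300 V, 275 μF) 12–18 h beforehand, on coverslips. In nominally Ca2+-free buffer, stores depleted with 1 μM thapsigargin for 5 min, then 2 mM CaCl2 added. Test compound at 10 μM in all buffers. Basal taken before depletion. Cells fixed in paraformaldehyde with DAPI-stained nuclei. Nuclear/cytosolic GFP intensity ratio measured; ≥18 cells per condition.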

TRPC3 = biological target: T1, TRPC3 (Homo sapiens, UniProt Q13507); experiment: Patch-clamp of TRPC3 currents in HEK293 cells transiently expressing TRPC3; conditions: 3 μM pre-incubation, carbachol
T1 sequence (Q13507 74-921 limits assumed): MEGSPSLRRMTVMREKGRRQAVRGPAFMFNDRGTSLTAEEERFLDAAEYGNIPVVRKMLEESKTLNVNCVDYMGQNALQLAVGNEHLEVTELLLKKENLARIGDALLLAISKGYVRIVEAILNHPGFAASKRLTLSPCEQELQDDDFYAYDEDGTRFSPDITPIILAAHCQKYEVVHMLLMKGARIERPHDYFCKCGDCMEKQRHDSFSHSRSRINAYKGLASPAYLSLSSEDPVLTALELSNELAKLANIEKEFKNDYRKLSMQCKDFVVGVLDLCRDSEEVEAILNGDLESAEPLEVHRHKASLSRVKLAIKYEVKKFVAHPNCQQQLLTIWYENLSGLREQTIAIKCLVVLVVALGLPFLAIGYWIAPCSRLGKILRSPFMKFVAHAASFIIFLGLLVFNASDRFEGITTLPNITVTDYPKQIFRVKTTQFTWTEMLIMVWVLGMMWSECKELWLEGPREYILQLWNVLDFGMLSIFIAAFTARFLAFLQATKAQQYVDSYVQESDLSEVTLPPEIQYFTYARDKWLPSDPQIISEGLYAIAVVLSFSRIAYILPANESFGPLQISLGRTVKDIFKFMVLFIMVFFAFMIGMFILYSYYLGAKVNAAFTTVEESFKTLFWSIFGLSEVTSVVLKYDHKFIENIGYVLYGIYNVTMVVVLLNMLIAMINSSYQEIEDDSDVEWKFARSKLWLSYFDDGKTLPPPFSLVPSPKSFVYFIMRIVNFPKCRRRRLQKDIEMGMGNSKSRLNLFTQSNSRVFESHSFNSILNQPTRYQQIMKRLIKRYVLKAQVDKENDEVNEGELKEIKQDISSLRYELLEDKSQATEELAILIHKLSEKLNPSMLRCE

STIM1/Orai1 = STIM1/Orai1 (Homo sapiens, UniProt Q96D31)
Chain of STIM1/Orai1 (Q96D31 whole entry, species assumed): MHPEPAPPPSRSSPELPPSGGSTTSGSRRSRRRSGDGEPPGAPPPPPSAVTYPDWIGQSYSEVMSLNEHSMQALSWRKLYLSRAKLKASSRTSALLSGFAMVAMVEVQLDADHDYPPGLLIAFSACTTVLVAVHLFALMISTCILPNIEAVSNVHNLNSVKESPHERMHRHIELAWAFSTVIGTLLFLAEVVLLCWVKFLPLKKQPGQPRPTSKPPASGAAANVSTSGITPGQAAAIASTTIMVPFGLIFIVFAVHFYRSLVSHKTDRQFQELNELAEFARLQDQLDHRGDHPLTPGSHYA
Chain of STIM1/Orai1 (Q13586 23-685 partner, species assumed): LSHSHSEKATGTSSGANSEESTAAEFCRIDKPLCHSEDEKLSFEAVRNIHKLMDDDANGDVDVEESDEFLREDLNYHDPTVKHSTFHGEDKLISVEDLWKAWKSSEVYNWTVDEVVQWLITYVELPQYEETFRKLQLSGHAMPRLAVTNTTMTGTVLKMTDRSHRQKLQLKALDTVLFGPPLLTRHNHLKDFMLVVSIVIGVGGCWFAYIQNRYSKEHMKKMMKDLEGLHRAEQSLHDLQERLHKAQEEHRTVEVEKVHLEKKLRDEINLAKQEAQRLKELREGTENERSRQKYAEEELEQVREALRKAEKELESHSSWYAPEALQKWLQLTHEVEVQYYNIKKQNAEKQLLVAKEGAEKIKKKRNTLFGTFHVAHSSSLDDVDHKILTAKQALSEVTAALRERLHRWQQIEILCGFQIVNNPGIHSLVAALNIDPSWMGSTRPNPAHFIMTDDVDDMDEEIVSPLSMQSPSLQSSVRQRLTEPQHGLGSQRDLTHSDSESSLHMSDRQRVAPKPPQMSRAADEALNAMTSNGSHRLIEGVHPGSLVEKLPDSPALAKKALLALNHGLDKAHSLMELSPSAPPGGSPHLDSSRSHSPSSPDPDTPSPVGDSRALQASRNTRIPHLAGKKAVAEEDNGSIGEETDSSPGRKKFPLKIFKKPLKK
Procedure, shortened: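 Whole-cell recording at room temperature in HEK293 transiently co-expressing CFP-STIM1 and YFP-Orai1. CRAC activated by 20 mM EGTA in the pipette with 10 mM CaCl2 in the bath. Bath then switched to divalent-free solution to carry Na+ current. Test compound (10 μM) applied acutely; current followed over time; n = 4 cells.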

IC50 [1] | Higher potency in SOCE model than in TRPC3-ROCE model, orders of magnitude ([1]; RBL-2H3 SOCE vs TRPC3 ROCE) | Higher potency in SOCE model than in TRPC3-ROCE model ([1]; ratio of IC50 values, RBL-2H3 SOCE vs TRPC3 ROCE) | Effect on CRAC Ca2+ entry-mediating conductance [2] | Effect on TRPC3 Ca2+ entry-mediating conductance (TRPC3) | Effect on native CRAC currents upon acute administration ([2]; acute administration, 3 μM, native RBL-2H3 cells) | Effect on divalent-free sodium current through CRAC pore (STIM1/Orai1; 10 μM, divalent-free conditions) | Compound | Effect on ionomycin-initiated degranulation (RBL-2H3 cells; 3 μM) | Effect on ionomycin-initiated degranulation (RBL-2H3 cells; 10 μM) | Effect on NFAT translocation (NFAT) | Effect on reconstituted CRAC pore currents upon acute administration (STIM1/Orai1; HEK293 expressing STIM1 and Orai1, passive store depletion with EGTA)
590 nM | 0.85 OM | sevenfold | completely eliminated | completely eliminated |  |  | Cc1nnsc1C(=O)Nc1ccc(-n2nc(C(F)(F)F)cc2C(F)(F)F)cc1 [Pyr2, N-(4-(3,5-bis(trifluoromethyl)-1H-pyrazole-1-yl)phenyl)-4-methyl-1,2,3-thiadiazole-5-carboxamide] | substantially reduced degranulation | suppressed responses down to basal levels | clearly inhibited NFAT translocation | 
 |  |  | completely eliminated | completely eliminated | rapidly suppresses | affecting sodium influx through it | CCOC(=O)c1cnn(-c2ccc(NC(=O)C(Cl)=C(Cl)Cl)cc2)c1C(F)(F)F [Pyr3, ethyl 1-(4-(2,3,3-trichloroacrylamido)phenyl)-5-(trifluoromethyl)-1H-pyrazole-4-carboxylate] | substantially reduced degranulation | suppressed responses down to basal levels | clearly inhibited NFAT translocation | acutely blocks a reconstituted CRAC pore in a dose-dependent, non-reversible manner
